These results are taken from publication PMC7250216 (Biomedicine & pharmacotherapy = Biomedecine & …, 2020).

Bridges are numbered along the chain shown (N, C = ends). Where no end group is shown, it is not given here.

Assay [1] relates to intracellular Ca2+ mobilization in qV1aR-expressing CHO cells. In kind it is cell-based, Chinese hamster. The conditions noted are these: 1 μM final concentration. The gist of the method:
(§1)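 Stably receptor-transfected CHO-K1 cells were plated at 0.3 million cells/mL and grown overnight. They were loaded for 60 min at 37°C with 4 μM Fluo-3 AM and 0.04% pluronic acid in Locke's buffer (pH 7.4, 2.3 mM CaCl2, 0.5 mM probenecid), then washed four times. Thapsigargin (1 μM final) was given for 5 min. After 60 s baseline, peptide was added and read at ex 488/em 538 nm every 2 s for 200 s.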

In assay [2] the test system is intracellular Ca2+ mobilization in hV1aR-expressing CHO cells. In kind it is cell-based, Chinese hamster. The conditions noted are these: 1 μM final concentration. A digest of the protocol:
as §1

In assay [3] the test system is membrane hyperpolarization in qV1aR-expressing CHO cells. The class given is cell-based, Chinese hamster.
In assay [4] the test system is intracellular Ca2+ mobilization in mV1aR-expressing CHO cells. In kind it is cell-based, Chinese hamster. The conditions noted are these: 1 μM final concentration. A digest of the protocol: as §1
Assay [5] relates to membrane hyperpolarization in hV1aR-expressing CHO cells. The class given is cell-based, Chinese hamster.
The test system of assay [6] is membrane hyperpolarization in mV1aR-expressing CHO cells. The class given is cell-based, Chinese hamster.
Assay [7] has as its system marmoset vasopressin receptor 1a (mV1aR). Kind of assay: FLIPR Membrane Potential. The class given is cell-based, marmoset (Callithrix jacchus). The conditions noted are these: mV1aR expressing cells. A digest of the protocol:
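CHO-K1 cells stably expressing the species' V1aR were plated at 0.3 million cells/mL and grown overnight. They were loaded with FMP Blue in Locke's buffer (pH 7.4, 2.3 mM CaCl2) for 45 min at 37°C. After 60 s baseline, log concentrations of peptide were added, with all peptides run in parallel on one plate. Reads were ex 530/em 565 nm every 2 s for 200 s.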

The test system of assay [8] is untransfected CHO-K1 cells. The conditions noted are these: ref 35 (Pierce et al. 2020); cited from earlier work.
For assay [9], the system named is non-transfected CHO-K1 cells. The conditions noted are these: ref 35 (Pierce et al. 2020); cited from earlier work.

For the compound `C/C=C(/C)C(=O)O[C@H]1C(C)=C2[C@H]([C@@H]1OC(=O)CCCCCCC)[C@@](C)(OC(C)=O)C[C@H](OC(=O)CCC)[C@@]1(O)[C@H]2OC(=O)[C@@]1(C)O` [thapsigargin], the “effect of pretreatment on AVP and OT-analog induced calcium mobilization” value in [1], in assay [2] and in assay [4] was “blocked” each time. Besides, the “effect of pretreatment on AVP and OT-analog induced membrane hyperpolarization” value in assay [3], in [5] and in assay [6] was “eliminated” each time.
Consider `Clc1ccccc1C(c1ccccc1)(c1ccccc1)n1cccn1` [TRAM-34], for which the “effect of pretreatment on AVP and OT-analog induced membrane hyperpolarization” value in assay [3], in assay [5] and in [6] was “most effective inhibition” throughout. Moreover, the “effect on SKA-31-induced membrane hyperpolarization” value in [3], in assay [5] and in assay [6] was “inhibited” in each case.
On to `N=C(N)NCCC[C@H](NC(=O)[C@@H]1CCCN1C(=O)[C@@H]1CSSC[C@H](N)C(=O)N[C@@H](Cc2ccc(O)cc2)C(=O)N[C@@H](Cc2ccccc2)C(=O)N[C@@H](CCC(N)=O)C(=O)N[C@@H](CC(N)=O)C(=O)N1)C(=O)NCC(N)=O` [AVP, Arginine vasopressin], for which the “shape of concentration response curve, membrane hyperpolarization” value in assay [7] is given as “U-shaped concentration response curve”. Also, the induced hyperpolarizing response result in [8] is “absence”. For the same compound, in [9], the “Ca2+ mobilization” value was “did not mobilize”.
Regarding “apamin: selective inhibitor of SKCa channels (CNCKAPETALCARRCQQH-NH2; disulfide 1-11, 3-15; UniProt P01500 28-45, looked up)”, the “inhibition of AVP or OT-analog induced membrane hyperpolarization” value in [3] is given as no more than 10%. For the same compound, in [5], the “effect on AVP or Pro^8-OT-induced hyperpolarizing response” value is “did not markedly affect” and the “reduction of Leu^8-OT-induced membrane hyperpolarization” value is reported as ~ 50%. For the same compound, the “inhibition of AVP or OT-analog induced membrane hyperpolarization” value in assay [6] was no more than 10%.
With `CC(C)(O)[C@H]1O[C@H]2CC[C@@]3(C)[C@@](O)(CC[C@H]4Cc5c([nH]c6ccccc56)[C@@]43C)C2=CC1=O` [paxilline], in assay [3], the “effect on NS-1619-induced membrane hyperpolarization” value is listed as “inhibited” and the “inhibition of AVP or OT-analog induced membrane hyperpolarization” value is on record as 15-30%. Moreover, in assay [5], the “effect of pretreatment on AVP and OT-analog induced membrane hyperpolarization” value is “little to no effect”; the “effect on NS-1619-induced membrane hyperpolarization” value is listed as “inhibited”. Further, in [6], the “effect of pretreatment on AVP and OT-analog induced membrane hyperpolarization” value was “little to no effect”; the “effect on NS-1619-induced membrane hyperpolarization” value is on record as “inhibited”.
Turning to `CC(=O)OCOC(=O)CN(CC(=O)OCOC(C)=O)c1ccccc1OCCOc1ccccc1N(CC(=O)OCOC(C)=O)CC(=O)OCOC(C)=O` [BAPTA-AM, 1,2-Bis(2-aminophenoxy)ethane-N,N,N′,N′-tetraacetic acid tetrakis (acetoxymethyl ester)], the “effect of pretreatment on AVP and OT-analog induced membrane hyperpolarization” value in assay [3], in [5] and in assay [6] was “blocked” in each case.
